Assay results as given in article PMC5614578 (Biochemistry and Biophysics Reports, 2017).
Entries after “also recorded” stand apart in the source; their conditions may differ. Like-named read-outs stand apart in the source and are kept apart here.

Tests used:
[1] = biological target: T1, System xC^- cystine/glutamate antiporter (SXC) (Rattus norvegicus, UniProt A0A8I6AB70); assay: LPS-induced glutamate release from primary microglia; format: cell-based; conditions: for Inhibition of LPS-induced glutamate release (result in words): LPS-treated rat primary microglia
Summary of the method: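 Rat primary microglia were taken from 14–21-day mixed glial cultures of 1–2-day pup brains by shaking at 200 rpm for 2 h at 37 °C. Cells were plated at 50,000/well on poly-D-Lys and switched after 24 h to serum-free, phenol red-free DMEM with 2 mM glutamine and 0.2 mM cystine. Test compound (8 concentrations, 10 pM–100 μM, 0.1% DMSO final, duplicate or triplicate) was added 15 min before 1 μg/ml LPS for 24 h. Extracellular glutamate was read by enzyme-coupled Amplex UltraRed fluorescence against a glutamate standard curve, with cell-free counter-screens.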

[2] = biological target: T1, System xC^- cystine/glutamate antiporter (SXC); conditions: 1 mM; used for background control; stated as known, no reference given; cited from earlier work
[3] = biological target: T1, System xC^- cystine/glutamate antiporter (SXC); assay: [14C]-cystine uptake by LPS-activated primary microglia; format: cell-based
Summary of the method: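 Microglia were exposed for 24 h to HBSS or LPS (in HBSS) in DMEM with 0.2 mM cystine. An aliquot of that medium was checked for glutamate release to confirm activation. Medium was then replaced and uptake was measured over 15 min in EBSS with [¹⁴C]-cystine tracer (45 μCi/μmol, 10 μM), with LPS ± test compound. Specific uptake was obtained by subtracting a background control. Values average at least four determinations.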

[4] = tested on: ferroptosis; conditions: read-out: EC50 for induction of ferroptosis; cited from earlier work
[5] = tested on: rat primary microglia; format: cell-based; conditions: 24 h treatment; Pam3CSK4 10 µg/ml, poly I:C 50 µg/ml, Tat 1 µM, LPS 1 µg/ml
Summary of the method: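 Primary microglia were isolated from neonatal rat mixed glial cultures by shaking and kept in serum-free, phenol red-free DMEM with 2 mM glutamine and 0.2 mM cystine. Cells were stimulated for 24 h with the activator. Extracellular glutamate was quantified by enzyme-coupled Amplex UltraRed fluorescence against a standard curve, linear over 0.5–64 μM glutamate.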

T1 sequence (A0A8I6AB70 1-502): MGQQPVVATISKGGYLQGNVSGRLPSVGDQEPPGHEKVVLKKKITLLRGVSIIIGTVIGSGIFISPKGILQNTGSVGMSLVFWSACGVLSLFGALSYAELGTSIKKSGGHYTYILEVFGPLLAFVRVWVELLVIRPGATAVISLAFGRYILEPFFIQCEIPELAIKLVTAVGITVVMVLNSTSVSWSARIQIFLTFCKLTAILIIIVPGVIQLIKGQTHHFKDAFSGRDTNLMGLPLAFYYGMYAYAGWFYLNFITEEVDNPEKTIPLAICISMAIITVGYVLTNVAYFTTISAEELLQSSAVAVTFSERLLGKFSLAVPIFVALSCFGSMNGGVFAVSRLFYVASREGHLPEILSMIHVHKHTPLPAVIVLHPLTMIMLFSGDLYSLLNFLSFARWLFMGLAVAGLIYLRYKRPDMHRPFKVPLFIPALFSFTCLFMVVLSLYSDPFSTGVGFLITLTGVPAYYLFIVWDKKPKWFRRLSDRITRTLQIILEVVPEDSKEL
T1 sequence (Q794F9 whole entry partner): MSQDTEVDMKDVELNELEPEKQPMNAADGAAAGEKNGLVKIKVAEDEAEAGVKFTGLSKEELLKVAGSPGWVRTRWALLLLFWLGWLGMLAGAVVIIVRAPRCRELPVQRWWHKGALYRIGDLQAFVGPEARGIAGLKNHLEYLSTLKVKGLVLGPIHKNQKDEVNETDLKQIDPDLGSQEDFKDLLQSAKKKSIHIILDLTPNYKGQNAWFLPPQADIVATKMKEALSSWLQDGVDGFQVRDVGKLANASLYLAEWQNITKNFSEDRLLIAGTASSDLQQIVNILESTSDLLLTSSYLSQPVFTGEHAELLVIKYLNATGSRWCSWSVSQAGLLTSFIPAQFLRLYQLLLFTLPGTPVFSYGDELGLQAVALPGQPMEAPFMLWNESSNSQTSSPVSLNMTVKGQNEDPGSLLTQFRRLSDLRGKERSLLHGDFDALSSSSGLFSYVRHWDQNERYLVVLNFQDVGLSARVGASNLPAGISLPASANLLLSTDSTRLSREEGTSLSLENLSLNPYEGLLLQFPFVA

O=C(O)c1cc(/N=N/c2ccc(S(=O)(=O)Nc3ccccn3)cc2)ccc1O [sulfasalazine]
Inhibition of LPS-induced glutamate release (result in words) [1]: blocked
Inhibition of SXC activity (result in words) [2]: completely inhibit
Inhibition of cystine uptake (result in words) [3]: blocked

N[C@@H](C(=O)O)c1ccc(C(=O)O)cc1 [R-4CPG]
Inhibition of LPS-induced glutamate release (result in words) [1]: failed to inhibit
Inhibition of LPS-induced glutamate release (result in words) ([1]; listed as (R)-4-CPG): did not inhibit
Inhibition of cystine uptake (result in words) [3]: failed to inhibit
Inhibition of cystine uptake (result in words) ([3]; listed as (R)-4-CPG): did not inhibit

CCOc1ccccc1-n1c(C(C)N2CCN(C(=O)COc3ccc(Cl)cc3)CC2)nc2ccccc2c1=O (stereo not shown) [erastin]
EC50 [1]: 130 ± 40 nM
Inhibition of LPS-induced glutamate release (result in words) [1]: blocked
EC50 [4]: 1200 nM
Inhibition of cystine uptake (result in words) [3]: blocked

CCOc1ccccc1-n1c(C(C)N2CCN(C(C)=O)CC2)nc2ccccc2c1=O (stereo not shown) [Erastin A8]
Inhibition of LPS-induced glutamate release (result in words) [1]: abolished inhibitory activity; also recorded: inactive
Inhibition of cystine uptake (result in words) [3]: inactive

N[C@H](C(=O)O)c1ccc(C(=O)O)cc1 [S-4CPG, (S)-4-carboxyphenyl glycine]
Inhibition of LPS-induced glutamate release (result in words) [1]: blocked
Inhibition of cystine uptake (result in words) [3]: blocked

CC(C)Oc1ccccc1-n1c(CN2CCN(C(=O)COc3ccc(Cl)cc3)CC2)nc2ccccc2c1=O [13MEW76]
Inhibition of LPS-induced glutamate release (result in words) [1]: did not affect inhibitory activity

CCOc1ccccc1-n1c(C(C)N2CCN(C(=O)COc3ccccc3)CC2)nc2ccccc2c1=O (stereo not shown) [35MEW13]
Inhibition of LPS-induced glutamate release (result in words) [1]: abolished inhibitory activity

polyinosinic: polycytidylic acid [poly I:C]
Induction of glutamate release (result in words) [5]: Significant glutamate release

B1: HIV-1 Tat1–86 protein: HIV-1 Tat1–86 protein obtained from Diatheva, microglia activator (protein, UniProt P04608 1-86, looked up)
Protein Tat: MEPVDPRLEPWKHPGSQPKTACTNCYCKKCCFHCQVCFITKALGISYGRKKRRQRRRAHQNSQTHQASLSKQPTSQPRGDPTGPKE
Induction of glutamate release (result in words) [5]: Significant glutamate release
